Test results reported in ChEMBL document CHEMBL3868603, “Synthesis and evaluation of naphthyl bearing 1,2,3-triazole analogs as antiplasmodial agents, cytotoxicity and docking studies” (Bioorg Med Chem, 2017).

Tests used:
Plasmodium falciparum [1] = test: Antiplasmodial activity against pyrimethamine-sensitive Plasmodium falciparum 3D7 infected in human erythrocytes incubated for 50 hrs by SYBR green 1 dye based fluorescence assay; type: functional, cell-based; conditions: 3D7, 50 h
Outline: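 Parasites cultured in RPMI 1640 with 10% human serum, erythrocytes at 2% haematocrit, 37°C, 5% O2/5% CO2/90% N2; sorbitol-synchronized rings. DMSO stocks serially 2-fold diluted; 1% ring-infected erythrocytes at 4% haematocrit, 50 h. SYBR Green 1 lysis buffer, fluorescence Ex 485/Em 530; chloroquine (500 nM) background subtracted, normalized to DMSO (0.05%), nonlinear regression IC50; two independent experiments in duplicate.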

Plasmodium falciparum [2] = test: Antiplasmodial activity against pyrimethamine-resistant Plasmodium falciparum Dd2 infected in human erythrocytes incubated for 50 hrs by SYBR green 1 dye based fluorescence assay; type: functional, cell-based; conditions: Dd2, 50 h
Outline: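 Ring-stage sorbitol-synchronised parasites in RPMI 1640 with 10% human serum, 1% ring parasitaemia, 2% final haematocrit; compounds from DMSO stocks in 2-fold serial dilution; 37°C, 5% O2/5% CO2/90% N2, 50 h; lysis buffer with SYBR Green 1, fluorescence Ex 485/Em 530; chloroquine (500 nM) background subtracted, normalised to DMSO (0.05%) wells; nonlinear regression IC50; two independent experiments in duplicate.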

[3] = Cytotoxicity against HEK293 cells assessed as decrease in cell viability at 100 uM after 48 hrs by MTT assay; type: toxicity, cell-based; conditions: human, hek293, 48 h
Outline: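 HEK-293 in MEM with 10% FBS, seeded 10,000 cells/well, 24 h at 37°C, 5% CO2; treated 1–100 µM in triplicate with DMSO control and doxorubicin reference, 48 h. MTT added 1 h, dried, DMSO dissolved, absorbance 562 nm; IC50 as 50% absorbance reduction versus control, mean ± SD of three independent experiments.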

Plasmodium falciparum [4] = test: Inhibition of trophozoite stage of Plasmodium falciparum DHFR assessed as reduction in NADPH depletion at 25 uM incubated for 30 mins followed by NADPH addition measured for 30 mins at 15 secs interval by UV/Vis spectrophotometric analysis
Outline: (§1)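 Soluble extract from saponin-isolated trophozoites (culture at 15-16% parasitaemia), freeze-thaw, sonication, centrifugation; protein by Bradford. 500 µg extract in 1 ml assay buffer with inhibitor or 0.05% DMSO, 30 min room temperature, spun to remove precipitate; 60 µM NADPH and 50 µM DHA added, A340 decrease read every 15 s for 30 min; slope by linear regression as percent of control, representative experiment.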

Plasmodium falciparum [5] = test: Potency index, ratio of pyrimethamine IC50 to compound IC50 for pyrimethamine-resistant Plasmodium falciparum Dd2 infected in human erythrocytes; type: functional
Plasmodium falciparum [6] = test: Inhibition of trophozoite stage of Plasmodium falciparum DHFR assessed as reduction in NADPH depletion at 50 uM incubated for 30 mins followed by NADPH addition measured for 30 mins at 15 secs interval by UV/Vis spectrophotometric analysis; outline: as §1

IC50 (Plasmodium falciparum [1]) | SMILES | IC50 (Plasmodium falciparum [2]) | Activity [3] | inhibition (Plasmodium falciparum [4]) | Ratio IC50 (Plasmodium falciparum [5]) | inhibition (Plasmodium falciparum [6])
21.2 µM | C=CCn1cc(COc2ccc3cc(Br)ccc3c2)nn1 |  | Non-Toxic | 13% |  | 
26.2 µM | CCCCCn1cc(COc2ccc3cc(Br)ccc3c2)nn1 |  | Non-Toxic |  |  | 
80 µM | c1ccc2cc(OCc3cn(CCN4CCOCC4)nn3)ccc2c1 |  | Non-Toxic |  |  | 
61.5 µM | CC(C)Cn1cc(COc2ccc3ccccc3c2)nn1 |  | Non-Toxic |  |  | 
46.5 µM | CCCCCn1cc(COc2ccc3ccccc3c2)nn1 |  | Non-Toxic |  |  | 
41.5 µM | O=C(O)CC[C@H](NC(=O)c1ccc(-n2cc(COc3ccc4cc(Br)ccc4c3)nn2)cc1)C(=O)O |  | Non-Toxic |  |  | 
97.5 µM | CCn1cc(COc2ccc3ccccc3c2)nn1 |  | Non-Toxic |  |  | 
43.5 µM | CC(C)n1cc(COc2ccc3ccccc3c2)nn1 |  | Non-Toxic |  |  | 
48.6 µM | C=CCn1cc(COc2ccc3ccccc3c2)nn1 |  | Non-Toxic |  |  | 
39 µM | c1ccc2cc(OCc3cn(C4CCCC4)nn3)ccc2c1 |  | Non-Toxic |  |  | 
54.5 µM | CCCn1cc(COc2ccc3ccccc3c2)nn1 |  | Non-Toxic |  |  | 
27.3 µM | Brc1ccc2cc(OCc3cn(C4CCCC4)nn3)ccc2c1 |  | Non-Toxic |  |  | 

SMILES | IC50 (Plasmodium falciparum [1]) | IC50 (Plasmodium falciparum [2]) | Activity [3] | inhibition (Plasmodium falciparum [4]) | Ratio IC50 (Plasmodium falciparum [5]) | inhibition (Plasmodium falciparum [6])
CCn1cc(COc2ccc3cc(Br)ccc3c2)nn1 | 23.6 µM | 34.2 µM | Non-Toxic |  |  | 
CC(C)n1cc(COc2ccc3cc(Br)ccc3c2)nn1 | 21 µM | 24 µM | Non-Toxic |  | 3 | 
CC(C)Cn1cc(COc2ccc3cc(Br)ccc3c2)nn1 | 19.6 µM | 31 µM | Non-Toxic | 41% | 3 | 
CCc1nc(N)nc(N)c1-c1ccc(Cl)cc1 [PYRIMETHAMINE] | 0.047 µM | 34 µM |  |  |  | 25%
O=[N+]([O-])c1ccc(Cn2cc(COc3ccc4ccccc4c3)nn2)cc1 | 39.6 µM | 41.6 µM | Non-Toxic |  |  | 
CCCn1cc(COc2ccc3cc(Br)ccc3c2)nn1 | 22.1 µM | 36.9 µM | Non-Toxic |  |  | 
O=[N+]([O-])c1ccc(Cn2cc(COc3ccc4cc(Br)ccc4c3)nn2)cc1 | 14.7 µM | 13.6 µM | Non-Toxic |  | 3 | 
